How the values were obtained:
[1] = system: HeLa; assay: Antiproliferative activity against human HeLa cells assessed as reduction in cell viability after 24 hrs by MTT assay; assay type: functional, cell-based
Procedure, shortened: (§1)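 MTT colorimetric assay. Cells in log phase in medium with 10% FBS were seeded at 10⁴ cells/well and left overnight at 37 °C, 5% CO₂ to reattach. Compounds were added at 0.1, 1, 10 and 100 μM in 10% FBS for 24 h. IC50 reported as mean ± SD of three independent experiments.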

[2] = Cytotoxicity against human LO2 cells assessed as reduction in cell viability after 24 hrs by MTT assay; assay type: cell-based, L02; procedure, shortened: as §1
[3] = system: NCI-H460; assay: Antiproliferative activity against human H460 cells assessed as reduction in cell viability after 24 hrs by MTT assay; assay type: functional, cell-based; details: NCI-H460, 24 h; procedure, shortened: as §1
[4] = system: A549; assay: Antiproliferative activity against human A549 cells assessed as reduction in cell viability after 24 hrs by MTT assay; assay type: functional, cell-based; details: A549, 24 h
[5] = system: MCF7; assay: Antiproliferative activity against human MCF7 cells assessed as reduction in cell viability after 24 hrs by MTT assay; assay type: functional, cell-based; details: MCF7, 24 h; procedure, shortened: as §1
[6] = target: T1, Epidermal growth factor receptor (Homo sapiens, UniProt P00533); assay: Inhibition of C-terminal His-tagged N-terminal GST-tagged human EGFR (668 to 1210 residues) expressed in baculovirus infected Sf9 cells after 30 mins in presence of gamma-[32p-ATP] binding assay
T1 sequence (P00533 whole entry, the tested form may be a part): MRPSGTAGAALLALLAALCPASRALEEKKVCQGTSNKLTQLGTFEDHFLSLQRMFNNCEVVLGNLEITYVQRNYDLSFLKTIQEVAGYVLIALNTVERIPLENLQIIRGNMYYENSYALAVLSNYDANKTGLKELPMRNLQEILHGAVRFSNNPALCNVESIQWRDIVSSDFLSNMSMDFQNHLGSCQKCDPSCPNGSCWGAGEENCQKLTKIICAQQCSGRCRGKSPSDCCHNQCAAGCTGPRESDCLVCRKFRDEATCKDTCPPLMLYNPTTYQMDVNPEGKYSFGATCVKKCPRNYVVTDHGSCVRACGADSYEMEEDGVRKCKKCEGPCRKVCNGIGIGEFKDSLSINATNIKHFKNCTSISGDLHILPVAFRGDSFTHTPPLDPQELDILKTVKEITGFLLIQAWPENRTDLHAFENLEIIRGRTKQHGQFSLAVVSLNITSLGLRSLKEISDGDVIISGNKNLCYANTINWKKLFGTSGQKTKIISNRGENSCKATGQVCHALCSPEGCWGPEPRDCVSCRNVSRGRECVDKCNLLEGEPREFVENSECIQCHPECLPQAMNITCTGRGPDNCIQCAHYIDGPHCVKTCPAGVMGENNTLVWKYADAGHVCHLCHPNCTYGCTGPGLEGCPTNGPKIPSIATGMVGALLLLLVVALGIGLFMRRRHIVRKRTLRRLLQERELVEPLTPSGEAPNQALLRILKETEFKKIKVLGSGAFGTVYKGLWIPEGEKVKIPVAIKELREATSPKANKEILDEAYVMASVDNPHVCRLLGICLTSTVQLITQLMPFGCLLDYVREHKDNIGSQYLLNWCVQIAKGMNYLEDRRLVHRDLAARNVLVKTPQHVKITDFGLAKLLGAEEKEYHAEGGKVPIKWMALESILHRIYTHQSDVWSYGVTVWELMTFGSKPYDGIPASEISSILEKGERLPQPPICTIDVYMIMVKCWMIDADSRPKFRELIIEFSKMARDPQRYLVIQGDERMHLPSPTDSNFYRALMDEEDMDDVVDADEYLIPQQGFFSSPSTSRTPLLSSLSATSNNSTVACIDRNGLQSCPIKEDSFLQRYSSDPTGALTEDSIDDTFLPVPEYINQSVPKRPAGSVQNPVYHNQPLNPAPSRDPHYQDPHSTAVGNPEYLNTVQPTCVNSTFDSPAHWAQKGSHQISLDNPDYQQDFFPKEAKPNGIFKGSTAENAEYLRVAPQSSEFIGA

[7] = system: NCI-H1975; assay: Antiproliferative activity against human NCI-H1975 cells assessed as reduction in cell viability after 24 hrs by MTT assay; assay type: functional, cell-based; details: NCI-H1975, 24 h; procedure, shortened: as §1
[8] = target: T1, Epidermal growth factor receptor; assay: Potency index, ratio of shi-konin IC50 to compound IC50 for inhibition of C-terminal His-tagged N-terminal GST-tagged human EGFR (668 to 1210 residues) expressed in baculovirus infected Sf9 cells after 30 mins in presence of gamma-[32p-ATP] binding assay
[9] = Toxicity in ip dosed Balb/c mouse xenografted with human A549 cells assessed as reduction in body weight at 2 mg/kg, ip administered once every two days for 32 days and measured for every 2 days; assay type: organism-based; details: in vivo
Procedure, shortened: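 Female BALB/c nude mice (5-6 weeks) received 6×10^6 A549 cells s.c. in the flank. After two weeks (tumours ~90 mm³) they were split into 5 groups (n = 8). Dosing was 2 or 4 mg/kg, dissolved in DMSO, i.p. once every two days for 16 doses; DMSO vehicle served as control. Body weight and tumour volume (L×S²/2) were recorded every two days; mice were killed at day 32.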

[10] = system: A549; assay: Induction of apoptosis in human A549 cells assessed as high mitochondrial membrane potential after 20 mins by JC-1 staining-based flow cytometric analysis (reference value: 90.6%); assay type: functional
[11] = system: A549; assay: Induction of apoptosis in human A549 cells assessed as low mitochondrial membrane potential after 20 mins by JC-1 staining-based flow cytometric analysis (reference value: 6.3%); assay type: functional
[12] = target: Tubulin (Homo sapiens) (UniProt P68371+Q9H4B7+P0DPH7+P68366+Q13509+Q71U36+P04350+Q3ZCM7+P07437+P68363+Q9BQE3+Q6PEY2+Q13885+Q9BVA1+Q9BUF5); assay: Inhibition of microtubule polymerization in human A549 cells assessed as polymerized tubulin expression at 1 uM after 24 hrs by immuno blot analysis; assay type: cell-based

Structure (SMILES)	IC50 [1]	CC50 at 24 h [2]	IC50 [3]	IC50 [4]	IC50 [5]	IC50 [6]	IC50 [7]	Ratio IC50 [8]	Activity [9]	Activity [10]	Activity [11]	fold change (FC) [12]
CC(C)=CC[C@@H](OC(=O)/C=C\C(=O)c1ccc(C)c(C)c1)C1=CC(=O)c2c(O)ccc(O)c2C1=O	10.1 µM	88.4 µM	11.3 µM	9.12 µM	14.3 µM	0.119 µM	15.7 µM					
CC(C)=CC[C@@H](OC(=O)/C=C\C(=O)c1cc(F)ccc1C)C1=CC(=O)c2c(O)ccc(O)c2C1=O	14.2 µM	93.5 µM	8.35 µM	13.4 µM	10.1 µM	0.0234 µM	7.26 µM	6				
CC(C)=CC[C@@H](OC(=O)/C=C\C(=O)c1cc(C)ccc1C)C1=CC(=O)c2c(O)ccc(O)c2C1=O	10.2 µM	78.1 µM	13.2 µM	13.1 µM	5.28 µM	> 0.15 µM	10.2 µM					
CC(C)=CC[C@@H](O)C1=CC(=O)c2c(O)ccc(O)c2C1=O [SHIKONIN]	7.84 µM	12.2 µM	5.04 µM	6.13 µM	9.55 µM	0.139 µM	4.28 µM		Toxic			
CC(C)=CC[C@@H](OC(=O)/C=C\C(=O)c1ccc(C)cc1C)C1=CC(=O)c2c(O)ccc(O)c2C1=O	18.6 µM	> 100 µM	9.17 µM	10.2 µM	7.89 µM	> 0.15 µM	16.6 µM					
CC(C)=CC[C@@H](OC(=O)/C=C\C(=O)c1ccc(C)cc1F)C1=CC(=O)c2c(O)ccc(O)c2C1=O	15.1 µM	> 100 µM	13.6 µM	12.6 µM	6.64 µM	0.12 µM	9.56 µM					
CC(C)=CC[C@@H](OC(=O)/C=C\C(=O)c1ccc(Br)cc1)C1=CC(=O)c2c(O)ccc(O)c2C1=O	8.02 µM	> 100 µM	6.51 µM	9.19 µM	9.31 µM	0.12 µM	13.3 µM					
CC(C)=CC[C@@H](OC(=O)/C=C\C(=O)c1ccc(C)c(F)c1)C1=CC(=O)c2c(O)ccc(O)c2C1=O	8.27 µM	> 100 µM	10.1 µM	9.39 µM	7.68 µM	0.107 µM	7.25 µM					
CC(C)=CC[C@@H](OC(=O)/C=C\C(=O)c1ccccc1)C1=CC(=O)c2c(O)ccc(O)c2C1=O	17.6 µM	> 100 µM	4.59 µM	7.51 µM	19.4 µM	> 0.15 µM	10.3 µM					
CC(C)=CC[C@@H](OC(=O)/C=C\C(=O)c1ccc(C)c(Br)c1)C1=CC(=O)c2c(O)ccc(O)c2C1=O	17.2 µM	> 100 µM	4.21 µM	15.4 µM	14.3 µM	> 0.15 µM	22.5 µM					
CN(C)C/C=C/C(=O)Nc1cc2c(Nc3ccc(F)c(Cl)c3)ncnc2cc1O[C@H]1CCOC1 [AFATINIB]	6.39 µM	25.3 µM	6.14 µM		7.62 µM		5.55 µM					
CC(C)=CC[C@@H](OC(=O)/C=C\C(=O)c1ccc(Cl)cc1)C1=CC(=O)c2c(O)ccc(O)c2C1=O	11.4 µM	> 100 µM	11.7 µM	8.52 µM	9.62 µM	0.0325 µM	11.8 µM					
N#CC(C#N)=NNc1cccc(Cl)c1 [CARBONYL CYANIDE M-CHLOROPHENYLHYDRAZONE]										26.5%	67.9%	
CCc1ccc(C(=O)/C=C\C(=O)O[C@H](CC=C(C)C)C2=CC(=O)c3c(O)ccc(O)c3C2=O)cc1	15.2 µM	92.4 µM	16.4 µM	14.5 µM	9.37 µM	0.0508 µM	12.4 µM					
CC(C)=CC[C@@H](OC(=O)/C=C\C(=O)c1ccc(C)cc1)C1=CC(=O)c2c(O)ccc(O)c2C1=O	8.96 µM	64.2 µM	11.4 µM	9.72 µM	9.14 µM	0.0452 µM	10.2 µM					
CC(=O)O[C@H]1C(=O)[C@@]2(C)[C@H]([C@H](OC(=O)c3ccccc3)[C@]3(O)C[C@H](OC(=O)[C@H](O)[C@@H](NC(=O)c4ccccc4)c4ccccc4)C(C)=C1C3(C)C)[C@]1(OC(C)=O)CO[C@@H]1C[C@@H]2O												0.82
CC(C)=CC[C@@H](OC(=O)/C=C\C(=O)c1cc(Cl)ccc1C)C1=CC(=O)c2c(O)ccc(O)c2C1=O	9.34 µM	83.3 µM	10.3 µM	13.2 µM	18.6 µM	0.146 µM	18.3 µM					
CC(C)=CC[C@@H](OC(=O)/C=C\C(=O)c1ccc(C)cc1Cl)C1=CC(=O)c2c(O)ccc(O)c2C1=O	10.1 µM	> 100 µM	8.16 µM	6.23 µM	6.63 µM	0.105 µM	9.56 µM					

From ChEMBL document CHEMBL4406881, “Design, synthesis and biological evaluation of benzoylacrylic acid shikonin ester derivatives as irreversible dual inhibitors of tubulin and EGFR” (Bioorg Med Chem, 2019)
